This is a sample that favours compounds with a hit; in the whole collection about 1.2% have one here.
ARNT TACC3 PPI: disruptors of ARNT/TACC3 protein interaction, primary screen, biochemical, AlphaScreen, single concentration. Transforming acidic coiled-coil-containing protein 3 (Homo sapiens), Q9Y6A5. AlphaScreen His-ARNT PAS-B/GST-TACC3 binding, luminescence; TACC3 fragment carries E629A point mutation. inhibition, % at 9.99 µM. actives 0.66% (n = 390,000). AID 623870, 2012;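 active means mean inhibition of replicates at least 50% and at least half of replicates each reaching 50%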;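 further: 0% = complete ARNT plus TACC3 wells and 100% = ARNT alone without TACC3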
CAL PDZ FP-1: CAL PDZ peptide-binding inhibitors, primary screen, biochemical, fluorescence polarization, Cer-tagged CAL PDZ, HTS; Golgi-associated PDZ and coiled-coil motif-containing protein (Homo sapiens), Q9HD26; purified CAL PDZ, TMR-peptide fluorescence polarization, 1 h; inhibition, % at 20 µM; actives 0.02% (n = 330,000);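 active means highest replicate inhibition of at least 40%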;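 further: plate controls were DMSO neutral control wells for no effect and unlabeled competitor peptide control wells for full effect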
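material = purified tagged CAL PDZ domain construct (CerCALP) | buffer or medium = sodium phosphate/NaCl buffer pH 7.4 with TCEP, IgG, Thesit | reagent = TMR-labelled reporter peptide T*-PRC34 bound in PDZ groove | incubation = 1 h room-temperature incubation prior to read | measured by = fluorescence polarization (mP) | evaluation = percent inhibition from loss of millipolarization | control set = unlabelled peptide and DMSO controls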
CAL PDZ FP-2: untagged CAL PDZ binding inhibitors, primary screen, biochemical, fluorescence polarization, HTS | Golgi-associated PDZ and coiled-coil motif-containing protein (Homo sapiens), Q9HD26 | purified CAL PDZ, TMR-peptide fluorescence polarization, 1 h | inhibition, % at 24.9 µM | actives 0.92% (n = 300,000);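 active means mean inhibition of at least 30% with at least half of replicates also reaching 30%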;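 further: 0% = DMSO neutral control and 100% = excess unlabeled competitor peptide PRC23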
* = called active by the depositor; . = no result given; + = active, no number.

SMILES	ARNT TACC3 PPI	CAL PDZ FP-1	CAL PDZ FP-2
Cc1ccc(-c2cnc3ccccc3n2)cc1C	-9.7	-1.7	-7.3
Cc1cccc(N(CC(=O)NC2CCCC2)C(=O)CCCC(=O)Nc2ccccn2)c1	-4.2	-0.7	1.6
CN(C(=O)COC(=O)c1ccc([N+](=O)[O-])cc1Cl)C1CCCCC1	6.6	-2.2	-2.5
O=S(=O)(N[C@@H]1CC[C@H](CCn2cc(-c3cccnc3)nn2)O[C@@H]1CO)c1ccc(Cl)cc1	-10.9	.	.
CCCNC(=O)N[C@H]1CC[C@@H](CCn2cc(C3CCCC3)nn2)O[C@@H]1CO	11.6	.	.
N#C[C@H]1[C@@H](c2ccccc2)[C@@H](CO)N1C(=O)Cc1ccccn1	5.8	.	.
COc1ccc(OC)c(S(=O)(=O)NCCS(=O)(=O)N2CCN(c3ccccc3)CC2)c1	4.0	-0.9	34.8*
COc1ccc(CNCCC(c2ccc(OC(C)C)cc2)c2ccccc2OC)cc1 (stereo not drawn)	.	-4.0	0.4
COc1ccccc1NC(=O)Cc1nnc(SCC(=O)NC2CCCC2)n1C	.	-0.1	.
Nc1cc(=O)[nH]c(=O)n1CCCc1ccccc1	-9.3	-1.0	38.9*
N#C/C(=C/c1ccc(O)c(O)c1)c1nc2ccccc2[nH]1	18.8	2.9	114.5*
CN(C)CC(=O)N[C@H]1CC[C@H](CC(=O)NCc2ccccc2F)O[C@H]1CO	-3.2	.	.
COc1ccc(C2CN=NC23CCCc2ccccc2C3=O)cc1 (stereo not drawn)	2.1	-1.4	56.9*
C[C@H](CO)N1C[C@H](C)[C@H](CN(C)C(=O)Nc2ccc3c(c2)OCO3)Oc2ccc(NC(=O)Cc3ccccc3)cc2C1=O	3.6	.	.
CCCC(C)NC(=O)CSc1nnc(-c2c[nH]c3ccccc23)o1 (stereo not drawn)	-14.7	-2.4	46.4*
C[C@H](CO)N1C[C@H](C)[C@H](CN(C)C(=O)Nc2ccc(C(F)(F)F)cc2)Oc2ncc(-c3ccc(C#N)cc3)cc2C1=O	4.7	.	.
C[C@H](CO)N1C[C@H](C)[C@H](CN(C)Cc2ccc(C(F)(F)F)cc2)Oc2ccc(NC(=O)C3CCCCC3)cc2C1=O	-2.2	.	.
C[C@@H]1CN([C@H](C)CO)C(=O)c2cc(C3=CCCC3)cnc2O[C@H]1CN(C)S(C)(=O)=O	-6.6	.	.
CC(NC(=O)CN(C)Cc1nc2ccccc2c(=O)[nH]1)c1ccccc1 (stereo not drawn)	13.4	0.2	-5.4
COCCCNC(=S)N(CCCO)Cc1cc2cc3c(cc2[nH]c1=O)OCCO3	-4.9	-0.4	41.7*
CC(O)(c1ccccc1)c1ccc2ccccc2n1 (stereo not drawn)	-3.7	-0.7	44.7*
CCN1[C@H](C(=O)OC)[C@@H](CO)[C@@H]2Cn3c(ccc(-c4cncnc4)c3=O)[C@@H]21	-6.0	.	.
CCOc1ccccc1-n1c(SCC(=O)N2CCOCC2)nnc1-c1ccccn1	21.4	.	41.8*
O=C(O)C[C@H]1CC[C@H](NC(=O)c2ccncc2)[C@H](CO)O1	3.1	.	.
O=C(NC(=O)N1CCN(c2ccc([N+](=O)[O-])cn2)CC1)c1ccccc1F	2.2	0.1	.
SMILES	ARNT TACC3 PPI	CAL PDZ FP-1	CAL PDZ FP-2
COc1ccc(OC)c(-n2c(-c3ccccc3)n[nH]c2=S)c1	-24.2	0.9	36.8*
COc1ccccc1CNC(=O)C[C@@H]1C[C@@H]2c3cc(NC(=O)Cc4ccncc4)ccc3O[C@@H]2[C@H](CO)O1	40.9*	.	.
CCNC(=O)C[C@H]1CC[C@H]2[C@@H](COC[C@@H](O)CN2Cc2ccccc2F)O1	8.9	.	.
CC(Oc1ccc2ccccc2c1)C(=O)N/N=C/c1cccnc1 (stereo not drawn)	1.1	-1.8	0.7
CCn1cc(S(=O)(=O)CC(=O)Nc2ccc(C)cc2)c2ccccc21	5.0	-0.1	52.5*
CCC(=O)N1CCCCN2[C@H](CO)[C@H](c3ccc(C#Cc4ccccc4F)cc3)[C@@H]2C1	-3.2	.	.
COC(=O)c1ccc2nc(Nc3nc4ccc(F)cc4s3)sc2c1	-6.6	-1.2	2.0
CCOc1ccc(OCC)c(NC(=O)C2CCCN(S(=O)(=O)c3c(C)noc3C)C2)c1 (stereo not drawn)	12.0	-4.9	32.6*
C[C@H](CO)N1C[C@H](C)[C@@H](CN(C)C(=O)Nc2ccc(F)cc2)Oc2ccc(N(C)C)cc2CC1=O	-3.5	.	.
Cc1noc(C)c1S(=O)(=O)Nc1ccc2c(c1)C(=O)N([C@@H](C)CO)C[C@@H](C)[C@H](CN(C)C(=O)C1CCCCC1)OCCCC[C@@H](C)O2	0.6	.	.
O=C(/C=C/c1ccc(F)cc1)NC(=S)NNC(=O)c1cnccn1	63.9*	-0.5	-1.2
CCCCOCCCNC(=O)CCCOc1ccccc1	-2.5	0.8	-4.9
CN(C(=O)c1ccc2c(c1)CCN2S(C)(=O)=O)c1ccccc1	-9.2	-1.2	2.4
Cc1ccc(/C=N/NC(=O)CSc2nnc(-c3ccc(Cl)cc3)n2-c2ccc(Cl)cc2)o1	15.7	-1.4	-0.4
O=C(N[C@@H]1CC[C@@H](CCn2cc(-c3ccccn3)nn2)O[C@H]1CO)c1ccncc1	61.9*	.	.
CCNC(=O)[C@@H]1[C@@H](CO)[C@@H]2Cn3c(ccc(C4=CCCCC4)c3=O)[C@@H]2N1C(=O)CC1CC1	0.1	.	.
CSc1nccc(-c2nn(-c3ccc(C)cc3)ccc2=O)n1	58.2*	-1.9	-6.8
COc1ccc(CN(C)C[C@@H]2OCCCC[C@@H](C)Oc3ccc(NC(=O)Nc4c(C)noc4C)cc3C(=O)N([C@@H](C)CO)C[C@@H]2C)cc1	24.2	.	.
COc1cc(C#N)ccc1OCC(=O)NCc1cccs1	-5.9	-2.1	0.1
Cc1cc(F)ccc1NC(=O)CCc1c(C)nn(-c2ccc(N3CCCCC3)nn2)c1C	1.0	-1.7	80.3*
Nc1cccc(NC(=O)c2ccco2)c1	-5.3	.	-2.6
c1ccc(-n2cnnc2SCc2cn3ccsc3n2)cc1	5.4	-1.1	-0.7
COc1cc(NC(=O)C2CC(=O)N(CCc3ccccc3)C2)cc(OC)c1 (stereo not drawn)	1.2	-2.8	4.1
C[C@H]1CN([C@@H](C)CO)C(=O)c2cc(NS(=O)(=O)c3ccc(Cl)cc3)ccc2O[C@@H]1CN(C)S(=O)(=O)c1ccccc1	0.1	.	.
COC(=O)c1ccccc1NC1=C/C(=N\S(=O)(=O)c2ccc(C(=O)O)cc2)c2ccccc2C1=O	71.8*	2.0	-0.3
SMILES	ARNT TACC3 PPI	CAL PDZ FP-1	CAL PDZ FP-2
Cc1noc(C)c1NC(=O)Nc1ccc2c(c1)C(=O)N([C@H](C)CO)C[C@@H](C)[C@@H](CN(C)S(=O)(=O)c1ccccc1)OCCCC[C@@H](C)O2	-2.1	.	.
Cc1cccc(-c2ccc([C@@H]3[C@H](CO)N4CCCCN(C(=O)NC(C)C)C[C@@H]34)cc2)c1	1.8	.	.
CCCNC(=O)C[C@@H]1CC[C@@H]2[C@@H](COc3ccc(NC(=O)Nc4c(C)noc4C)cc3C(=O)N2C)O1	-6.8	.	.
COC(=O)Cc1c(O)ccn(Cc2cccc3ccccc23)c1=O	7.0	-1.1	3.5
CC(C)NC(=O)N[C@@H]1CC[C@@H](CC(=O)NC2Cc3ccccc3C2)O[C@@H]1CO	-1.2	.	.
CN1CCN(C(N)=NC(=O)c2ccccc2)CC1	-4.6	-1.1	-3.3

From PubChem
